According to ChEMBL document CHEMBL4513216, “Probing the Open Global Health Chemical Diversity Library for Multistage-Active Starting Points for Next-Generation Antimalarials” (ACS Infect Dis, 2020):

assay: Toxicity liver stage against HepG2, at 10uM; assay type: cell-based; design: test concentration 10 uM, cell line HepG2-A16-CD81EGFP; settings: human, HepG2-A16-CD81EGFP cells; read-out: INHIBITION
Method in brief: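 Uninfected HepG2-A16-CD81EGFP cells, 3 × 10^3 per well, 1536-well, plated on prespotted compound at 10 μM final, parasite-free screening media added to match infected plates; puromycin 10 μM positive, DMSO 0.5% negative; run in parallel with 48 h PbLuc assay at 37 °C, 5% CO2; viability by CellTiter-Glo luminescence, normalized to controls.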

SMILES	cytotoxicity at 10 µM
Cn1cncc1-c1nnc([C@H]2CCN(Cc3ccc(CO)o3)C2)o1	-4.09%
CCN1C[C@@H]2CN(C(=O)c3ccsc3)C[C@@H]2C1=O	-6.57%
Cc1occc1C(=O)N1C[C@@H]2[C@@H](C1)OCC(=O)N2Cc1cccnc1	0.661%
COc1cc(N2CCCC(c3nccn3Cc3cccnc3)C2)ncn1 (stereo not given)	-1.86%
O=C(c1ccccn1)N1CCC(c2nccn2Cc2ccncc2)CC1	1.94%
COc1ccc(-c2nc(CN3CC(n4nc(C)cc4C)C3)no2)cc1	-3.88%
N#CCCCn1nnc(C2(NC(=O)c3ccccc3)CCCC2)n1	13.6%
COc1ccc(C2=CCN(C(=O)CN(CC(N)=O)C(C)C)CC2)cc1	23.3%
COc1ccc(OC)c(C(O)CNC(=O)Nc2cccnc2OC)c1 (stereo not given)	-22.4%
CCSCCC(=O)Nc1ncn(CC(=O)NCc2ccccc2)n1	20%
CCn1cc(CN2CCCN(C(=O)c3cccc(C#N)c3)CC2)cn1	0.893%
Cc1cc(CN2CCC(O)(Cn3ccc4ncccc43)CC2)c(C)s1	-16.1%
CNC(=O)NC(=O)C(NCc1cccs1)c1ccccc1 (stereo not given)	6.75%
O=C(NCCN1CCOCC1)c1cc(-c2ccc3c(c2)CCO3)n[nH]1	-2.95%
Cc1ccc(S(=O)(=O)N[C@H](CO)C(C)C)cc1N(C)C	-5.53%
COCCN1CC2(CCOCC2)c2cc(NC(=O)C3CC=CC3)ccc21	-109%
O=C1NCC(C(=O)Nc2ncc(Cc3ccc(F)cc3F)s2)N1 (stereo not given)	-4.01%
CCN(C)C(=O)c1cccc(C(=O)N(C)Cc2cccc(O)c2)c1	11.7%
Cc1cc2nc(C(C)C)cc(N3CCC(O)CC3)n2n1	-8.63%
COc1cc(N2C[C@@H](C)[C@](O)(C3CC3)C2)ncn1	-0.714%
O=C(COc1ccc2c(c1)CCC2)N1CCOCC1c1ncon1 (stereo not given)	-10.2%
CN1CCN(C2CCN(Cc3nnc(C(C)(C)C)o3)CC2)C1=O	-16.2%
CC(C)N1[C@H](Cn2cncn2)C[C@@H]2CN(Cc3cccs3)CC[C@@H]21	-109%
O=C1NC2(CCN(C(=O)c3ccc(Cl)cn3)CC2)CC1c1ccccc1 (stereo not given)	2.75%
CC1(C(=O)N2CCN(c3ncccn3)CC2)CNCCO1 (stereo not given)	-0.79%
N#CCCN(Cc1ccccn1)C(=O)c1cccc(CN2CCCC2)c1	4.93%
CCS(=O)(=O)N1CCC(c2nn(CCN(C)C)c3ncccc23)C1 (stereo not given)	-4.88%

SMILES	cytotoxicity at 10 µM
Cc1cc(S(=O)(=O)NC(C)(C)CN)c(F)cc1F	4.87%
O=C(CC1CCN(CCc2ccccc2)CC1)N1CCCOCC1	-2.38%
Cc1cc(O)n(-c2ccccc2Cl)c(=O)c1C#N	2.96%
CC(C)(C)NC(=O)c1nn(C2CCS(=O)(=O)C2)c2c1CCCC2 (stereo not given)	10.1%
Cc1noc(C2CCCN(C(=O)CCNc3ncccn3)C2)n1 (stereo not given)	-8.27%
O=C(c1ccc2c(c1)OCCO2)N1CCCC(n2ccnc2)C1 (stereo not given)	-16.3%
N#Cc1ccc(N2CCN(c3cnccn3)CC2)cc1C(F)(F)F	38.6%
Cc1cc(C2CCCCN2C(=O)CN2C(=O)OC(C)(C)C2=O)no1 (stereo not given)	3.35%
CCCS(=O)(=O)c1ncc(CN2CCC(C)CC2)n1CC1CCCO1 (stereo not given)	-5.12%
CC(C)C(=O)N1CCC(NCc2c(C(C)C)nn(C)c2N(C)C)CC1	5.21%
CCOC(=O)[C@H]1[C@@H](O)C(=O)N(C)C12CCN(C(=O)CC(C)C)CC2	-5.12%
CSc1ncccc1C(=O)NCCC(O)c1ccco1 (stereo not given)	-2.93%
O=C(NCc1cccnc1-n1cncn1)c1ccncc1	5.91%
Cc1nnc(N2CCCC3(CN(c4cccc(F)c4)CCO3)C2)o1 (stereo not given)	0.777%
O=C(CN1CCOC(c2ccc(Cl)c(Cl)c2)C1)NCc1ccco1 (stereo not given)	-7.31%
CC(NC(=O)c1cc(Br)c2c(c1)OCCO2)C(N)=O (stereo not given)	-1.06%
Cc1ccc(OCc2nnc(SCC3CCCN(C)C3)o2)cc1 (stereo not given)	-3.73%
COCCN1CC[C@]2(CN(C(=O)c3ccc[nH]3)C[C@H]2C)C1=O	2.53%
Cc1ccc(Oc2nccnc2C2CCN(C(=O)C(C)(C)N)CC2)cc1	-7.86%
CN(Cc1ccc(-n2cccn2)cc1)c1nc(N)nc2c1CCNCC2	6.99%
CN(C(=O)CSc1ccccn1)C1CCCN(CCc2ccccc2)C1 (stereo not given)	-4.46%
CC(=O)N1CCc2ccc(NC(=O)c3cn(C)nn3)cc2C1	5.45%
Nc1cc(-c2cccs2)nn(CC(=O)NCC2CCCCC2)c1=O	-3.09%
O=c1c(=CS(=O)(=O)Nc2ccc(Br)cc2)[nH]c(=O)n2cccc12	-9.95%
Cc1nn(C)c(Cl)c1C1CCCN1C(=O)c1ccc2c(c1)OCO2 (stereo not given)	-2.9%
COC(=O)c1ccc(CNC(=O)Cc2csc(C(C)=O)c2)cc1	5.03%
COc1ccc(N(C(=O)c2cnc(C)cn2)C(C)C)cc1F	-2.96%

SMILES	cytotoxicity at 10 µM
CCC(CC)S(=O)(=O)NC(=O)c1ccc2c(c1)ncn2C	-6.58%
O=C(O)CCc1cc2n(n1)CCCN(C(=O)c1ccc(Cl)s1)C2	-6.06%
c1ccc(-n2cc(CN3CCCC(Cn4cncn4)C3)nn2)cc1 (stereo not given)	1.52%
CCCc1cc(NCCC2CCCOC2)n2nccc2n1 (stereo not given)	3.63%
COc1c(CNC2CCCOc3ccccc32)c(C)nn1C (stereo not given)	1.86%
CN1CCN(CCCNC(=O)c2nc3ccccc3c(=O)[nH]2)CC1	-5.46%
Cc1ccccc1CC(=O)N1CC[C@@](O)(CNS(C)(=O)=O)[C@H](O)C1	-25.6%
OC1CCN(Cc2c(-c3ccco3)[nH]c3ncccc23)CC1	-1.58%
COc1cc(CNCC(O)c2ccc(C)cc2)cc2c1OCO2 (stereo not given)	-0.282%
Cc1nc(CO[C@@H]2CC[C@H]3[C@H]2OCCN3Cc2cccnc2)cs1	-1.43%
O=C1CC2(CCSC2)C(=O)N1Cc1coc(-c2ccccc2)n1 (stereo not given)	5.57%
Nc1cc(-c2c[nH]nc2C2CCCN2S(=O)(=O)c2ccccc2)ccn1 (stereo not given)	6.34%
CCCN(CC1CC1)C(=O)Nc1ccc(N2CCSCC2)cc1C	3.05%
N#CC(NC(=O)CCC(=O)NC1CCCC1)c1ccc(F)cc1F (stereo not given)	6.75%
CCCn1ncc(C2CC(=O)NCc3nc4sc(C)cn4c32)c1C (stereo not given)	-10.8%
CC(C)NC(=O)c1noc2c1CN(Cc1cnn(C)c1)CC2	6.59%
CC(CCN1CCOCC1)NC(=O)c1cccc(C(F)(F)F)c1F (stereo not given)	-44.8%
CC(=O)NCCC1CCCCN1S(=O)(=O)c1cccc(F)c1 (stereo not given)	-155%
CC(=O)N1CC=C(n2c(=O)[nH]c3ccccc32)CC1	1.73%
O=C(c1cccnc1)N1C[C@H]2CC[C@@H](C1)N(Cc1cccc(Cl)c1F)C2	-9.24%
CNC(=O)c1cccc(CNC2CCSc3c(Cl)cccc32)c1 (stereo not given)	12.8%
CCCNC(=O)CN1CCCC1c1nc(Cc2ccc(F)cc2)no1 (stereo not given)	4.8%
Cc1ccccc1-c1noc(CN2CCn3c(nnc3C3CC3)C2)n1	-7.64%
O=C(c1ncoc1-c1ccco1)N1CCCN(c2nccs2)CC1	2.99%
COc1c(CNC2CCN(C(=O)C3CC3)CC2)c(C(C)C)nn1C	-4.72%
COCCC1(CO)CCCN(C(=O)c2cccnc2OC)C1 (stereo not given)	-47.8%
